# Measured values published in PubChem BioAssay AID493047 (Johns Hopkins Ion Channel Center, 2011).
# A number with no mark means an inactive call.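 How the source made its calls: active means a rise or drop in KCNQ3 potassium channel activity at some tested dose, with a dose-response curve obtained; inactive means no effect at any dose, or no curve.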
# Biological target: Potassium voltage-gated channel subfamily KQT member 3 (Rattus norvegicus) (UniProt O88944)
# Assay: KCNQ3 channel potentiation by KCNQ2 openers, dose response, selectivity assay for KCNQ2 activator project, cell-based, thallium flux, CHO-K1 transient KCNQ3, rat (AID 493047)
# Conditions: CHO-K1 transient KCNQ3, FluxOR thallium flux fluorescence; series mostly up to 30 µM; potentiation: at the top concentration
# Method in brief: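 Assay system – transiently transfected CHO-K1 cells · Reagent – potassium/thallium sulfate stimulus buffer · Schedule – FluxOR dye loading 90 min, compound exposure 20 min, both RT, dark · Signal – FluxOR thallium-flux fluorescence · Read-out – % change of flux ratio relative to vehicle · Control set – vehicle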
# Chain of Potassium voltage-gated channel subfamily KQT member 3 (Rattus norvegicus) (O88944 whole entry, looked up): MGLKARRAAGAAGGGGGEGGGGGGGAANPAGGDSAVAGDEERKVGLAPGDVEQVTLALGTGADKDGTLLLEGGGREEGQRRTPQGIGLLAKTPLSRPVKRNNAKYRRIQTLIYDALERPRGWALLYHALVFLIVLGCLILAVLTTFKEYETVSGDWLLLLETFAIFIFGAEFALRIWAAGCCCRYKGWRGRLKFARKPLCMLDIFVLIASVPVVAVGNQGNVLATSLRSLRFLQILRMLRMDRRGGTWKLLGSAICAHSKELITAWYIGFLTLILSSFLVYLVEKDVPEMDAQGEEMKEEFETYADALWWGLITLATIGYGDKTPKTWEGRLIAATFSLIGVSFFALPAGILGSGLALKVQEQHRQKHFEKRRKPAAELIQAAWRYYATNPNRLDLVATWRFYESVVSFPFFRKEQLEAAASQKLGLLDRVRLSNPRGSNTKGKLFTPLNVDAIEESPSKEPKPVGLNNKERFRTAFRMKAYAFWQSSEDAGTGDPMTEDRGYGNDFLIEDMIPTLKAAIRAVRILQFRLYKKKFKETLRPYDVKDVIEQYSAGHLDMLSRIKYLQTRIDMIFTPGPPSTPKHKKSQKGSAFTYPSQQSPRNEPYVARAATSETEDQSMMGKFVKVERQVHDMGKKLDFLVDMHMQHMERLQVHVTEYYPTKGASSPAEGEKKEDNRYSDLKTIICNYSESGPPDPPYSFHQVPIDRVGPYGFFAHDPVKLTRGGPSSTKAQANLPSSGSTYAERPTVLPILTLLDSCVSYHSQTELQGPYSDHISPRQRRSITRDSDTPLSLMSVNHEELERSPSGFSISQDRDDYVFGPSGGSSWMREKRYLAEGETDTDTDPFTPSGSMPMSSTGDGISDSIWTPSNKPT
row,SMILES,potentiation
1,Cc1cccc(C)c1NC(=O)C1CC2CCC1C2 (stereo not given),-13.8
2,Cc1cc(C)c(NC(=O)CC(C)(C)C)c(Cl)c1,-1.12
3,CCCCC(=O)Nc1c(C)cc(C)cc1Cl,-1.46
4,Cc1ccc(C)c(NC(=O)C2CC3CCC2C3)c1 (stereo not given),-10
5,Cc1cc(C)c(NC(=O)C2CC3CCC2C3)c(C)c1 (stereo not given),-9.88
